Activity calls are given as the source filed them. No cut-off for these calls is given here.
Legend:
[1] = target: T1, Androgen receptor (Mus musculus) (UniProt P19091); assay: Agonist activity at mouse androgen receptor at 10 uM after 24 hrs by cell-based luciferase reporter gene assay relative to control
T1 sequence (whole entry): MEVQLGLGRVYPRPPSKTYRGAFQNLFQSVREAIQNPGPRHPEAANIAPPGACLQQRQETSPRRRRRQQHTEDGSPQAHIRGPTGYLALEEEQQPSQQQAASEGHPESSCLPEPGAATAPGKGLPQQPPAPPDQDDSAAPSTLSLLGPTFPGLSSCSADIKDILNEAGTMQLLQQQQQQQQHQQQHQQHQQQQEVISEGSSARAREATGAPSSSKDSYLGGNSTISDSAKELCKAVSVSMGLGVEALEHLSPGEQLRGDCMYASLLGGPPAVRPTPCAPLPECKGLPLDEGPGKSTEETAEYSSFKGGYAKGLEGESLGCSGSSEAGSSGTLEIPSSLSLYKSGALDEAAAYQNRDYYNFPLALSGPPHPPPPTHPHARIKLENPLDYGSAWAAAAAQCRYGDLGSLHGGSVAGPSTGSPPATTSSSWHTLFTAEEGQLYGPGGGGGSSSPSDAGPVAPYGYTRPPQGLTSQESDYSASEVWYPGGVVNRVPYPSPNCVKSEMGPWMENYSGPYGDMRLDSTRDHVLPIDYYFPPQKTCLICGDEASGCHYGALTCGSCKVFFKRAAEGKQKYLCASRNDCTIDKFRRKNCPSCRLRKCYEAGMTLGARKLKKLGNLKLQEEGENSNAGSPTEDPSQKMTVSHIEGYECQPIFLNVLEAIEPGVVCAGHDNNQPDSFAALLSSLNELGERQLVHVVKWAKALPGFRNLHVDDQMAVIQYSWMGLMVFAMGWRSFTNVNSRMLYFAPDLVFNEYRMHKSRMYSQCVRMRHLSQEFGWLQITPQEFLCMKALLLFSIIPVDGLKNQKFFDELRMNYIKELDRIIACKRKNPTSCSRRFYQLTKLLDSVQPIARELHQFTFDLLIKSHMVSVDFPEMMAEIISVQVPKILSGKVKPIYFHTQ
Outline: (§1)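 Transcriptional activity is expressed as a percentage after 10 μM compound, given alone for agonist mode or with 10 nM DHT for antagonist mode. Data are from triplicate experiments.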

[2] = target: T1, Androgen receptor (Mus musculus); assay: Antagonist activity against mouse androgen receptor assessed as reduction of 10 nM DHT-induced transcriptional activity at 10 uM after 24 hrs by cell-based luciferase reporter gene assay relative to control; outline: as §1
[3] = target: T2, Androgen receptor (Homo sapiens) (UniProt P10275); assay: Inhibition of androgen receptor-mediated SRC2 coactivator recruitment in human PPC1 cells at 10 uM after 1 hr by DAPI staining-based fluorescence microscopic analysis; assay type: cell-based; conditions: PPC-1
T2 sequence (whole entry): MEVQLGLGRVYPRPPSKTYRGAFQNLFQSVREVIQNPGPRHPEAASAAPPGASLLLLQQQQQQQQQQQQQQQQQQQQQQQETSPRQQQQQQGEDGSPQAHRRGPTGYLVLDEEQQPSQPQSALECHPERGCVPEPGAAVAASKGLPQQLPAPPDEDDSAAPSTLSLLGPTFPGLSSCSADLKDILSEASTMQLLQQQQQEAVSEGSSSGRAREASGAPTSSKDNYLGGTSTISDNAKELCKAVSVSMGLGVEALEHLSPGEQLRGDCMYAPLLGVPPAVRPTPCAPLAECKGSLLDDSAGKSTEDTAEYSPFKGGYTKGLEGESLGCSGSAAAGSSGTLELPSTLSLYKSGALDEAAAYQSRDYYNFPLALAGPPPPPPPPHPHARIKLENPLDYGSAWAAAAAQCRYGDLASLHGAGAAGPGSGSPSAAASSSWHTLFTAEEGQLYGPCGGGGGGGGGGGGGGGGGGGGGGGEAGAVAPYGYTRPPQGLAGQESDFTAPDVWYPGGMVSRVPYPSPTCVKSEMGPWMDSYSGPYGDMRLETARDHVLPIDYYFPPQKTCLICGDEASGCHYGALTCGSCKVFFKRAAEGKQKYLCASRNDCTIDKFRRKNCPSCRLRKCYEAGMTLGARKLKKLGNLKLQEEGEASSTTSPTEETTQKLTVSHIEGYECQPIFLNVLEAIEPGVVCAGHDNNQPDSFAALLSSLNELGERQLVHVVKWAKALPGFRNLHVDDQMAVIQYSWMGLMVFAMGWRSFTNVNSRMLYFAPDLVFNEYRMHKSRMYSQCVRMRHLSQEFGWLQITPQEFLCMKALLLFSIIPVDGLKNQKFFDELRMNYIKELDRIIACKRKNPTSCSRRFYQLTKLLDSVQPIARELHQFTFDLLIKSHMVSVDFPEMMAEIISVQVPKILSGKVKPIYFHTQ

PPC-1 = assay: Cytotoxicity against human androgen-independent/AR-negative PPC1 cells after 3 days by MTS/PMS assay; assay type: functional, cell-based
Androgen receptor [4] = target: T3, Androgen receptor (Mus musculus, UniProt P19091); assay: Displacement of [3H] ]5alpha-DHT from mouse androgen receptor expressed in monkey COS7 cells after 2 hrs by scintillation counting analysis; assay type: cell-based, COS-7
T3 sequence (P19091 whole entry): T1 sequence (whole entry)

LNCaP [5] = assay: Cytotoxicity against human androgen-dependent LNCAP cells after 6 days by MTS/PMS assay; assay type: functional, cell-based; conditions: 144 h
MEF = assay: Cytotoxicity against mouse MEF cells at 10 uM after 4 days by MTS/PMS assay; assay type: cell-based; conditions: 96 h
[6] = target: T2, Androgen receptor (Homo sapiens); assay: Inhibition of androgen receptor-mediated SRC1 coactivator recruitment in human PPC1 cells at 10 uM after 1 hr by DAPI staining-based fluorescence microscopic analysis; assay type: cell-based; conditions: PPC-1
LNCaP [7] = assay: Cytotoxicity against human androgen-dependent LNCAP cells at 10 uM after 7 days by MTS/PMS assay relative to control; assay type: functional; conditions: 168 h, read-out: GI
[8] = target: T2, Androgen receptor (Homo sapiens); assay: Inhibition of DHT-induced androgen receptor-mediated GFP-AR protein nuclear translocation in human PPC1 cells at 10 uM after 1 hr by DAPI staining-based fluorescence microscopic analysis; assay type: cell-based; conditions: PPC-1
[9] = Cytotoxicity against human androgen-independent/AR-positive C4-2 cells […] after 4 days by MTS/PMS assay; assay type: functional, cell-based; conditions: LNCaP C4-2, 96 h
Androgen receptor [10] = target: T3, Androgen receptor; assay: Antagonist activity at mouse androgen receptor assessed as inhibition of transactivation after 24 hrs by cell-based luciferase reporter gene assay

| SMILES | Activity [1] [%] | inhibition [2] | other results |
| --- | --- | --- | --- |
| CCOc1ccc2c(c1OCC)CCN(c1ccc(C(=O)Nc3cccc(OC)c3)cn1)C2 | 0.4 | 87.9% |  |
| O=C(Nc1ccccc1)c1ccc(N2CCc3ccccc3C2)nc1 | 8.7 | 68.9% |  |
| COc1ccc2c(c1)CCN(c1ccc(C(=O)Nc3cccc(C)n3)cn1)C2 | 4 | 94.9% |  |
| CCOc1ccc2c(c1OC)CCN(c1ccc(C(=O)Nc3cccc(C)n3)cn1)C2 | 1.7 | 91% |  |
| CCOc1ccc2c(c1OCc1ccccc1)CCN(c1ccc(C(=O)Nc3cccc(OC)c3)cn1)C2 | 0.5 | 78.6% |  |
| CCOc1ccc2c(c1OCc1ccccc1)CCN(c1ccc(C(=O)Nc3cccc(C)n3)cn1)C2 | 0.6 | 92.9% |  |
| CCOc1ccc2c(c1)CCN(c1ccc(C(=O)Nc3cccc(OC)c3)cn1)C2 | 4 | 95.6% |  |
| O=C(Nc1ccccn1)c1ccc(C(=O)N2CCc3ccccc3C2)nc1 | 15 | 4.5% |  |
| CCOc1ccc2c(c1)CCN(c1ccc(C(=O)Nc3cccc(C)n3)cn1)C2 | 3.9 | 95.1% | inhibition [3]: Active; Activity (PPC-1): inactive; Ki (Androgen receptor [4]): > 50000 nM; IC50 (LNCaP [5]): 1470 nM; Activity (MEF): Non-toxic; inhibition [6]: Active; inhibition of growth at 10 µM (LNCaP [7]): 80%; inhibition [8]: Active; IC50 [9]: 11800 nM; IC50 (Androgen receptor [10]): 460 nM |
| COc1ccc(CNC(=O)c2ccc(N3CCc4ccccc4C3)nc2)cc1 | 9 | 58.2% |  |
| COc1cccc(NC(=O)c2ccc(N3CCc4ccccc4C3)nc2)c1 | 13.6 | 80.4% |  |
| CCOc1ccc2c(c1OC)CCN(c1ccc(C(=O)Nc3cccc(OC)c3)cn1)C2 | 1.8 | 91.4% |  |
| COc1cc2c(cc1OC)CN(c1ccc(C(=O)Nc3ccccn3)cn1)CC2 | 2.5 | 84.5% |  |
| COc1ccc(CNC(=O)c2ccc(N3CCCCC3)nc2)cc1 | 11.1 | 19.4% |  |
| COc1cccc(NC(=O)c2ccc(N3CCc4c(ccc(OC)c4OC)C3)nc2)c1 | 3.9 | 96.6% |  |
| O=C(Nc1ncccn1)c1ccc(N2CCc3ccccc3C2)nc1 | 9.4 | 27.5% |  |
| Cc1cccnc1NC(=O)c1ccc(N2CCc3ccccc3C2)nc1 | 5 | 64.1% |  |
| Cc1ccc(NC(=O)c2ccc(N3CCc4ccccc4C3)nc2)nc1 | 3 | 90.2% |  |
| COc1ccccc1N(C)C(=O)c1ccc(N2CCc3ccccc3C2)nc1 | 9 | 48.8% |  |
| COc1cc2c(cc1OC)CN(c1ccc(C(=O)Nc3ncccc3C)cn1)CC2 | 3.1 | 60.9% |  |
| Cc1ccnc(NC(=O)c2ccc(Cl)nc2)c1 | 6.4 | inactive |  |
| Cc1cccc(NC(=O)c2ccc(N3CCc4cc(OCc5ccccc5)ccc4C3)nc2)n1 | 4.5 | 61.3% |  |
| COc1ccc2c(c1)CCN(c1ccc(C(=O)Nc3ccc(C)cn3)cn1)C2 | 5.2 | 86.9% |  |
| COc1cccc(N(C)C(=O)c2ccc(N3CCc4ccccc4C3)nc2)c1 | 12.5 | 46.4% |  |
| Cc1ccnc(N(C)C(=O)c2ccc(N3CCc4ccccc4C3)nc2)c1 | 12.1 | 32.5% |  |

| SMILES | Activity [1] [%] | inhibition [2] | other results |
| --- | --- | --- | --- |
| Cc1ccc(NC(=O)c2ccc(Cl)nc2)nc1 | 4.9 | 43.1% |  |
| COc1cc2c(cc1OC)CN(c1ccc(C(=O)Nc3cc(C)ccn3)cn1)CC2 | 2.7 | 88.3% |  |
| Cc1cccnc1NC(=O)c1ccc(Cl)nc1 | 3.8 | 0.6% |  |
| CCOc1c(Cl)c(Cl)c2c(c1OCc1ccccc1)CCN(c1ccc(C(=O)Nc3cccc(C)n3)cn1)C2 | 1 | 86.4% |  |
| COc1cc2c(c(OC)c1OC)CCN(c1ccc(C(=O)Nc3cccc(C)n3)cn1)C2 | 0.8 | 89.1% |  |
| O=C(Nc1ccc(F)cc1)c1ccc(N2CCc3ccccc3C2)nc1 | 7.1 | 65.1% |  |
| CCOc1ccc2c(c1OCC)CCN(c1ccc(C(=O)Nc3cccc(C)n3)cn1)C2 | 1 | 88.3% |  |
| O=C(Nc1ccccc1)c1ccc(C(=O)N2CCc3ccccc3C2)nc1 | 7.8 | 33.1% |  |
| O=C(Nc1nccs1)c1ccc(N2CCc3ccccc3C2)nc1 | 9.7 | 57.4% |  |
| O=C(Nc1ccccn1)c1ccc(N2CCc3ccccc3C2)nc1 | 5.6 | 86.4% |  |
| COc1cccc(NC(=O)c2ccc(N3CCc4cc(OC)ccc4C3)nc2)c1 | 3.1 | 95.7% |  |
| COc1ccc(NC(=O)c2ccc(N3CCc4ccccc4C3)nc2)cn1 | 7.2 | 79.6% |  |
| Cc1ccccc1N(C)C(=O)c1ccc(N2CCc3ccccc3C2)nc1 | 11.7 | 48.2% |  |
| Cc1cccc(NC(=O)c2ccc(N3CCCCC3)nc2)n1 | 6.8 | 65.7% |  |
| Cc1ccnc(NC(=O)c2ccc(N3CCc4ccccc4C3)nc2)c1 | 3.6 | 58.6% |  |
| COc1cc2c(cc1OC)CN(c1ccc(C(=O)Nc3ccc(C)cn3)cn1)CC2 | 2.8 | 67.6% |  |
| CCOc1ccc2c(c1OCc1ccccc1)CCN(c1ccc(C(=O)N(C)c3cccc(C)n3)cn1)C2 | 1.6 | 77.5% |  |
| Cc1cccc(NC(=O)c2ccc(N3CCN(C)CC3)nc2)n1 | 14.1 | inactive |  |
| COc1ccccc1NC(=O)c1ccc(N2CCc3ccccc3C2)nc1 | 7.4 | 59% |  |
| Cc1cccc(NC(=O)c2ccc(N3CCc4cc(OC(C)C)ccc4C3)nc2)n1 | 3.5 | 95.3% |  |
| O=C(Nc1ccccn1)c1ccc(Cl)nc1 | 4.9 | inactive |  |
| CCOc1c(Cl)c(Cl)c2c(c1OCC)CCN(c1ccc(C(=O)Nc3cccc(C)n3)cn1)C2 | 2.6 | 30.5% |  |
| Cc1ccccc1NC(=O)c1ccc(N2CCc3ccccc3C2)nc1 | 10.4 | 49.7% |  |
| COc1cc2c(cc1OC)CN(c1ccc(C(=O)Nc3cccc(C)n3)cn1)CC2 | 2.1 | 94.4% |  |
